Results on eleven compounds are retold here after publication PMC11729038 (Bioorganic & medicinal chemistry letters, 2024).

A short description of data set [1]: Reaction of electrophiles with CoASH, adduct formation monitored by LC-MS. The data set is classed as physicochemical. The conditions noted are these: for kforward, reaction with CoASH: 25 °C, pH 7.5 phosphate buffer, 2 mM each of CoASH and electrophile, 1 mM TCEP, 5% MeOH, same with and without 1.2 μM AANAT. Summed up: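 Uncatalyzed electrophile–CoASH reactions contained 5% MeOH for electrophile dissolution. CoASH adduct formation was followed over time by LC-MS. Rate constants came from global kinetic fitting of product accumulation. Upper and lower bounds were set within a 0.83 relative error threshold.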

The test system of data set [2] is melatonin receptors. The conditions noted are these: cited from earlier work.
The conditions of data set [3]: cited from earlier work.
Data set [4] relates to sheep AANAT enzyme. As to conditions: truncated bisubstrate inhibitor versus 2; cited from earlier work.
The test system of data set [5] is human AANAT enzyme. As to conditions: cited from earlier work.
For data set [6], the target named is AANAT (Ovis aries, UniProt Q29495). In words: AANAT enzymatic. The format is biochemical, Ovis aries (sheep). The conditions noted are these: for Fold less potent than 1 (AANAT IC50): relative to compound 1; for Inhibition of AANAT at 10 μM test compound concentration: sheep AANAT.
AANAT, sequence (Q29495 whole entry): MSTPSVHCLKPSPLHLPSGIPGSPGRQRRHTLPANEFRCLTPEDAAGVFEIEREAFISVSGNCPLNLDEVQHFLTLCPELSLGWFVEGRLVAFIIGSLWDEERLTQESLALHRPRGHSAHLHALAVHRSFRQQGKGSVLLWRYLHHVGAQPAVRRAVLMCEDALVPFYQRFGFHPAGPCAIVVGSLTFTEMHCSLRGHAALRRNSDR

Regarding `O=C(CBr)NCCc1c[nH]c2ccccc12` [Compound 1, bromoacetyltryptamine, reference compound], the “Second order rate constant, reaction with CoASH” value in data set [1] (pH 6.8, absence of AANAT) is 0.0218 M⁻¹ s⁻¹. Besides, the “Effect of AANAT on rate of reaction with CoASH” value in data set [1] (pH 7.5) was “the same in the presence and absence of AANAT”. Besides, the “Selectivity against melatonin receptors” value in data set [2] is “lack selectivity”.

As for `CC(C)(CO[P@@](=O)(O)O[P@@](=O)(O)OC[C@H]1O[C@@H](n2cnc3c(N)ncnc32)[C@H](O)[C@@H]1OP(=O)(O)O)[C@@H](O)C(=O)NCCC(=O)NCCSCC(=O)NCCc1c[nH]c2ccccc12` [Compound 2], the Cell permeability result in data set [3] is on record as “poor cell permeability”. For the compound `CC(C)(COP(=O)(O)OP(=O)(O)OC[C@H]1O[C@@H](n2cnc3c(N)ncnc32)[C@H](O)[C@@H]1OP(=O)(O)O)[C@@H](O)C(=O)NCCC(=O)NCCSC(=O)NCCc1c[nH]c2ccccc12` [Compound 3a], the “Fold less potent than 2 (reported)” value in data set [4] is on record as 4 X. With `O=C(CBr)NCCc1csc2ccc(O)cc12` [Compound 6], in data set [2], the “Selectivity against melatonin receptors” value is “lack selectivity”. For `C=CC(=O)NCCc1csc2ccc(OC)cc12` [Compound 7], the “Fold less potent than bromoacetyl analog 5 (reported IC50)” value in data set [5] is 40 X. With `O=C(CBr)NCc1c[nH]c2ccccc12` [Compound 8], the “Fold less potent than 1 (AANAT IC50)” value in data set [6] is on record as 6 X. With `O=C(CBr)NCCCc1c[nH]c2ccccc12` [Compound 9], the “Fold less potent than 1 (AANAT IC50)” value in data set [6] was determined as 6 X. On to `C=CC(=O)NCc1c[nH]c2ccccc12` [Compound 10], for which, in data set [1], the “kforward, reaction with CoASH” value turned out to be 0.00026 M⁻¹ s⁻¹. In addition, the “Reaction rate with CoASH at pH 6.8 relative to pH 7.5” value in data set [1] (pH 6.8, in the presence of enzyme) is on record as “several times slower than at pH 7.5”.

`C=CC(=O)NCCc1c[nH]c2ccccc12` [Compound 11]: in data set [6], the “Inhibition of AANAT at 10 μM test compound concentration” value (“Inhibition of AANAT” for short) is “inactive”. In data set [1], the “kforward, reaction with CoASH” value is 0.000146 M⁻¹ s⁻¹. Consider `C=CS(=O)(=O)NCc1c[nH]c2ccccc12` [Compound 12], for which, in data set [6], the “Inhibition of AANAT” value is “inactive”. In data set [1], the “kforward, reaction with CoASH” value was found to be 0.00435 M⁻¹ s⁻¹. With `C=CS(=O)(=O)NCCc1c[nH]c2ccccc12` [Compound 13], the “Inhibition of AANAT” value in data set [6] was “inactive”. Also, the “kforward, reaction with CoASH” value in data set [1] was found to be 0.00183 M⁻¹ s⁻¹.
